Source: ChEMBL document CHEMBL1123801, “Synthesis and antifungal activity of new 1-vinylimidazoles” (1987)
Converted amounts (≈) assume the structure as drawn.

Key:
Candida albicans [1] = experiment: Minimum inhibitory concentration (MIC) against Candida albicans; type: functional
Procedure, shortened: (§1)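 Broth microdilution in Sabouraud's glucose broth. Final inocula 1×10^5 cells/mL for the yeast (C. albicans) and 1×10^5 conidia/mL for the mold (A. fumigatus) and the dermatophyte (T. asteroides). MIC read as the fungistatic end point. Lowest value of duplicated experiments.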

Aspergillus fumigatus = experiment: Minimum inhibitory concentration (MIC) against Aspergillus fumigatus; type: functional; procedure, shortened: as §1
Candida albicans [2] = experiment: Inhibition of pseudomycelium formation of Candida albicans.; type: functional; conditions: read-out: MEC
Procedure, shortened: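 C. albicans KE-2 (clinical isolate), final inoculum 1×10^6 yeast cells/mL in EMEM with 20% calf serum. Compounds serially diluted by the microtiter dilution system used for MICs. After incubation, wells Giemsa-stained (5% in phosphate buffer) and examined microscopically. MEC (μg/mL) = lowest concentration preventing typical pseudomycelium formation. Lowest value of duplicated experiments.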

Trichophyton benhamiae [3] = experiment: (§2) Minimum inhibitory concentration against Trichophyton asteroides; type: functional; procedure, shortened: as §1
[4] = as §2; type: functional; conditions: Trichophyton benhamiae; procedure, shortened: as §1
Trichophyton rubrum [5] = experiment: Minimum inhibitory concentration against Trichophyton rubrum IFO 5467; type: functional
Procedure, shortened: (§3)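 Agar dilution on Sabouraud's glucose agar. Inocula 1×10^6 cells/mL for the yeast strains (C. albicans IFO 1060, 1388) and 1×10^6 conidia/mL for the dermatophytes (T. mentagrophytes IFO 5809, 5810; T. rubrum IFO 5467, 5807). MIC in μg/mL, lowest value of duplicated experiments.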

Candida albicans [6] = experiment: Minimum inhibitory concentration against Candida albicans IFO 1060; type: functional; procedure, shortened: as §3
Trichophyton rubrum [7] = experiment: Minimum inhibitory concentration against Trichophyton rubrum IFO 5807; type: functional; procedure, shortened: as §3
Trichophyton benhamiae [8] = experiment: Minimum inhibitory concentration against Trichophyton mentagrophytes IFO 5809; type: functional, Arthroderma benhamiae; procedure, shortened: as §3
Candida albicans [9] = experiment: Minimum inhibitory concentration against Candida albicans IFO 1388; type: functional; procedure, shortened: as §3
Trichophyton benhamiae [10] = experiment: Minimum inhibitory concentration against Trichophyton mentagrophytes IFO 5810; type: functional, Arthroderma benhamiae; procedure, shortened: as §3

Row | Structure (SMILES) | MIC (Candida albicans [1]) | MIC (Aspergillus fumigatus) | MIC (Trichophyton benhamiae [3]) | MIC [4] | MIC (Trichophyton rubrum [5]) | MIC (Candida albicans [6]) | MIC (Trichophyton rubrum [7]) | MIC (Trichophyton benhamiae [8]) | MIC (Candida albicans [9]) | MIC (Trichophyton benhamiae [10]) | minimal effective concentration (Candida albicans [2])
1 | C=C(c1ccccc1OCC(C)C)n1ccnc1 | 100 µg/mL (≈ 413 µM) | 1.6 µg/mL (≈ 6.6 µM) | 0.1 µg/mL (≈ 0.413 µM) |  |  |  |  |  |  |  | 0.63 µg/mL
2 | C=C(c1cc(Cl)ccc1OCC(C)C)n1ccnc1 | 50 µg/mL (≈ 181 µM) | 0.8 µg/mL (≈ 2.89 µM) | 0.1 µg/mL (≈ 0.361 µM) |  |  |  |  |  |  |  | 1.25 µg/mL
3 | CN(C)C/C=C(\c1ccccc1OCc1ccc(Cl)cc1)n1ccnc1 | > 100 µg/mL | > 100 µg/mL | 1.6 µg/mL (≈ 4.35 µM) |  |  |  |  |  |  |  | 1.25 µg/mL
4 | CC(C)COc1ccccc1/C(=C/CN(C)C)n1ccnc1 | > 100 µg/mL | > 100 µg/mL | > 100 µg/mL |  |  |  |  |  |  |  | 5 µg/mL
5 | C/C=C(/c1ccccc1OCc1ccc(Cl)cc1)n1ccnc1 | 6.2 µg/mL (≈ 19.1 µM) | 3.1 µg/mL (≈ 9.54 µM) | 0.1 µg/mL (≈ 0.308 µM) |  | 0.8 µg/mL (≈ 2.46 µM) | 12.5 µg/mL (≈ 38.5 µM) | 1.6 µg/mL (≈ 4.93 µM) | 1.6 µg/mL (≈ 4.93 µM) | 12.5 µg/mL (≈ 38.5 µM) | 0.8 µg/mL (≈ 2.46 µM) | 
6 | CCC(CC)=C(c1cc(Cl)ccc1OC)n1cncn1 | 100 µg/mL (≈ 343 µM) | 100 µg/mL (≈ 343 µM) | 0.8 µg/mL (≈ 2.74 µM) |  |  |  |  |  |  |  | 1.25 µg/mL
7 | C=C(c1cc(Cl)cc(Cl)c1OCc1ccsc1)n1ccnc1 | > 100 µg/mL | 100 µg/mL (≈ 285 µM) | 6.2 µg/mL (≈ 17.7 µM) |  |  |  |  |  |  |  | 
8 | CC(C)=C(c1ccccc1OCc1ccc(Cl)cc1Cl)n1ccnc1 | 12.5 µg/mL (≈ 33.5 µM) | 1.6 µg/mL (≈ 4.29 µM) | 3.1 µg/mL (≈ 8.3 µM) |  |  |  |  |  |  |  | 
9 | C=C(c1ccccc1OCCC)n1ccnc1 | 100 µg/mL (≈ 438 µM) | 1.6 µg/mL (≈ 7.01 µM) | 0.1 µg/mL (≈ 0.438 µM) |  |  |  |  |  |  |  | 
10 | C=C(c1cc(Cl)ccc1OCCc1ccccc1)n1ccnc1 | 50 µg/mL (≈ 154 µM) | 6.3 µg/mL (≈ 19.4 µM) | 0.1 µg/mL (≈ 0.308 µM) |  |  |  |  |  |  |  | 
11 | C=C(c1ccccc1OCc1ccsc1Cl)n1ccnc1 | 6.2 µg/mL (≈ 19.6 µM) | 1.6 µg/mL (≈ 5.05 µM) | 0.1 µg/mL (≈ 0.316 µM) |  | 0.4 µg/mL (≈ 1.26 µM) | 12.5 µg/mL (≈ 39.5 µM) | 0.8 µg/mL (≈ 2.53 µM) | 1.6 µg/mL (≈ 5.05 µM) | 12.5 µg/mL (≈ 39.5 µM) | 0.8 µg/mL (≈ 2.53 µM) | 0.8 µg/mL
12 | CC=C(c1cc(Cl)ccc1OCc1ccccc1)n1ccnc1 | 6.2 µg/mL (≈ 19.1 µM) | 3.1 µg/mL (≈ 9.54 µM) | 0.2 µg/mL (≈ 0.616 µM) |  |  |  |  |  |  |  | 
13 | CC(C)=C(c1ccccc1OCc1ccccc1)n1ccnc1 | 25 µg/mL (≈ 82.1 µM) | 12.5 µg/mL (≈ 41.1 µM) | 1.6 µg/mL (≈ 5.26 µM) |  |  |  |  |  |  |  | 
14 | C=C(c1cc(Cl)ccc1OCCC)n1ccnc1 | 25 µg/mL (≈ 95.2 µM) | 0.8 µg/mL (≈ 3.04 µM) | 0.1 µg/mL (≈ 0.381 µM) |  |  |  |  |  |  |  | 

The next lines start with results.

Row | MIC (Candida albicans [1]) | MIC (Aspergillus fumigatus) | MIC (Trichophyton benhamiae [3]) | MIC [4] | MIC (Trichophyton rubrum [5]) | MIC (Candida albicans [6]) | MIC (Trichophyton rubrum [7]) | MIC (Trichophyton benhamiae [8]) | MIC (Candida albicans [9]) | MIC (Trichophyton benhamiae [10]) | Structure (SMILES) | minimal effective concentration (Candida albicans [2])
15 | > 100 µg/mL | > 100 µg/mL |  | > 100 µg/mL |  |  |  |  |  |  | CC(c1ccc(Cl)cc1)(n1ccnc1)n1ccnc1 | 
16 | 50 µg/mL (≈ 185 µM) | 1.6 µg/mL (≈ 5.92 µM) | 0.1 µg/mL (≈ 0.37 µM) |  |  |  |  |  |  |  | CCCCOc1ccccc1C(=C(C)C)n1ccnc1 | 0.31 µg/mL
17 | 3.1 µg/mL (≈ 9.15 µM) | 6.2 µg/mL (≈ 18.3 µM) | 0.1 µg/mL (≈ 0.295 µM) |  | 1.6 µg/mL (≈ 4.72 µM) | 12.5 µg/mL (≈ 36.9 µM) | 0.8 µg/mL (≈ 2.36 µM) | 1.6 µg/mL (≈ 4.72 µM) | 12.5 µg/mL (≈ 36.9 µM) | 0.8 µg/mL (≈ 2.36 µM) | CC(C)=C(c1ccccc1OCc1ccc(Cl)cc1)n1ccnc1 | 
18 | 25 µg/mL (≈ 86 µM) | 6.3 µg/mL (≈ 21.7 µM) | 0.2 µg/mL (≈ 0.688 µM) |  |  |  |  |  |  |  | CCCOc1ccc(Cl)cc1C(=C(C)C)n1ccnc1 | 0.31 µg/mL
19 | 50 µg/mL (≈ 190 µM) | 0.8 µg/mL (≈ 3.04 µM) | 0.1 µg/mL (≈ 0.381 µM) |  |  |  |  |  |  |  | C=C(c1cc(Cl)ccc1OC(C)C)n1ccnc1 | 5 µg/mL
20 | 100 µg/mL (≈ 489 µM) | 100 µg/mL (≈ 489 µM) | 25 µg/mL (≈ 122 µM) |  |  |  |  |  |  |  | C=C(c1ccc(Cl)cc1)n1ccnc1 | > 20 µg/mL
21 | > 100 µg/mL | > 100 µg/mL | 0.8 µg/mL (≈ 2.74 µM) |  |  |  |  |  |  |  | C=C(c1cc(Cl)ccc1OCCC(C)C)n1cncn1 | 20 µg/mL
22 | 25 µg/mL (≈ 86.1 µM) | 6.2 µg/mL (≈ 21.4 µM) | 0.1 µg/mL (≈ 0.344 µM) |  |  |  |  |  |  |  | C=C(c1ccccc1OC(C)c1ccccc1)n1ccnc1 (centres undefined) | 
23 | > 100 µg/mL | > 100 µg/mL |  | 0.8 µg/mL (≈ 2.66 µM) |  |  |  |  |  |  | c1ccc(C(c2ccccc2)(n2ccnc2)n2ccnc2)cc1 | 
24 | 12.5 µg/mL (≈ 34.8 µM) | 0.1 µg/mL (≈ 0.278 µM) | 6.2 µg/mL (≈ 17.3 µM) |  |  |  |  |  |  |  | CC=C(c1ccccc1OCc1ccc(Cl)cc1Cl)n1ccnc1 | 
25 | 25 µg/mL (≈ 103 µM) | 1.6 µg/mL (≈ 6.6 µM) | 50 µg/mL (≈ 206 µM) |  |  |  |  |  |  |  | C=C(c1ccccc1OCCCC)n1ccnc1 | 
26 | > 100 µg/mL | > 100 µg/mL | 0.8 µg/mL (≈ 2.55 µM) |  |  |  |  |  |  |  | C/C(CN(C)C)=C(\c1ccccc1OCC(C)C)n1ccnc1 | 0.63 µg/mL
27 | 25 µg/mL (≈ 71.7 µM) | 6.2 µg/mL (≈ 17.8 µM) | 3.1 µg/mL (≈ 8.9 µM) |  |  |  |  |  |  |  | CC(C)=C(c1ccccc1OCCCOc1ccccc1)n1ccnc1 | 
28 | 12.5 µg/mL (≈ 36.9 µM) | 3.1 µg/mL (≈ 9.15 µM) | 3.1 µg/mL (≈ 9.15 µM) |  |  |  |  |  |  |  | CC(C)=C(c1ccccc1OCc1cccc(Cl)c1)n1ccnc1 | 
